High-throughput results from PubChem.
The full list was thinned out, with hits kept by preference.
V-ATPase pH – yeast V-ATPase proton transport regulation by pHLuorin. S. cerevisiae, pHLuorin cytosolic pH fluorescence. response, % at 10 µM. 0.37% of 350,000 active; in the data active = response mostly above about 7.3%, no sharp cut-off; inactive = mostly below about 5.4%; also: actives read high
KCC2 mod – KCC2 (human) Cl- transport modulation; Q9H2X9; KCC2 cells, thallium flux FluoZin-2 fluorescence; B-score of Tl+ flux slope (higher = more flux/activation; lower = inhibition) at 10 µM; 2.2% of 190,000 active; AID 1456;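 active = thallium flux slope and its plate-corrected score both differing from the plate sample mean at a set confidence after two filtering rounds, in either direction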;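 also: slope of fluorescence scaled to starting intensity during 10 to 20 s after thallium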
Dynein transport – dynein cargo transport inhibition | z-score, hits read low | 0.47% of 220,000 active | 3617.4 mouse cells, GR-EGFP nuclear translocation imaging; test concentration mostly 20 µM; stimulated with dexamethasone, 1 µM; hits give low values;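 active = plate z-score of nuclear minus cytoplasmic receptor signal below a set negative limit, without overly bright fluorescence or cell loss, cut at about -3.5 in these data, passing the limit was not always enough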;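 also: z-score of nuclear minus cytoplasmic ring GR-EGFP intensity difference per well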
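medium = tetracycline-free induction medium containing charcoal-stripped FBS | also added = 1.0 µM final dexamethasone stimulus | schedule = 48 h induction, 1 h compound, 30 min dex at 37 °C | technique = fixed, Hoechst-stained cells imaged at 10x for EGFP | measure = GR-EGFP nuclear translocation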
p-CIP stab down – p/CIP protein destabilization | decrease of EGFP signal, % at 10 µM | 0.01% of 290,000 active | F442A p/CIP-EGFP cells, EGFP fluorescence, 16 h;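 active = EGFP signal decrease of at least 30% at 10 µM or well 3 SD below plate mean, unless failing retest; inactive = the rest, including hits failing retest or dose response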
ABCB6 inh MLPCN – human ABCB6 transporter inhibition. K562-ABCB6 porphyrin accumulation, flow cytometry, 1 h; hits give low values. fluorescence ratio to DMSO, % at 10 µM. 0.19% of 360,000 active;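 active = fluorescence ratio to DMSO below 75%, the collection mean minus 3 SD; inconclusive = too few cells collected in the well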;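 also: signal is porphyrin accumulated inside mitochondria; 100% equals median channel fluorescence of DMSO control wells; lower ratio means ABCB6 inhibition with less porphyrin fluorescence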
Target sequence (Q9NP58 whole entry, looked up): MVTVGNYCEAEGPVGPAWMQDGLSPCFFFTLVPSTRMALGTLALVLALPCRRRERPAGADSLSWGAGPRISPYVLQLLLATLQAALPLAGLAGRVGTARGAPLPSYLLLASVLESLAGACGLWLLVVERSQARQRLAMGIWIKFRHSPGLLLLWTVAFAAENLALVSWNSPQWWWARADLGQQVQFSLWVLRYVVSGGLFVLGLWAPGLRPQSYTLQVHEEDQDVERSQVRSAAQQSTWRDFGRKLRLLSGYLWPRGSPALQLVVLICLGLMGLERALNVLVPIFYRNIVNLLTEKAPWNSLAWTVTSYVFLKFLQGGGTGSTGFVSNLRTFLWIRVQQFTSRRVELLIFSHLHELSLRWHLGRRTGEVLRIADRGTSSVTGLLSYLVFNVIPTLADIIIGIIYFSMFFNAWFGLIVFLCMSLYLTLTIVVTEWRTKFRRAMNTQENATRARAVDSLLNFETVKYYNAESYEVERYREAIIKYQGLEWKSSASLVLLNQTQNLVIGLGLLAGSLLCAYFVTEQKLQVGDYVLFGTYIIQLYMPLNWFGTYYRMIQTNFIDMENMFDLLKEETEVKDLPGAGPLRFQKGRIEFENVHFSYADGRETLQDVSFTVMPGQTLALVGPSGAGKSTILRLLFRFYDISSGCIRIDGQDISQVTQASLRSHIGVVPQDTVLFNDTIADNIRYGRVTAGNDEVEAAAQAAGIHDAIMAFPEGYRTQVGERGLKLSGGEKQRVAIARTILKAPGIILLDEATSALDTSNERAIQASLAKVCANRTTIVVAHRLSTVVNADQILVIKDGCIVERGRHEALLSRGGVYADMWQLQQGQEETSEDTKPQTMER
KCC2 secondary – confirmation of human KCC2 transport modulators | normalised thallium flux (F/F0 slope) at 10 µM | 15% of 3,700 active | shares compounds with KCC2 mod | HEK293-KCC2, thallium flux, FluoZin2 fluorescence; hits give high values;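 active = thallium flux slope above the same plate's solvent-only control mean plus 3 SD; inconclusive = the two replicate wells disagree; inactive = no significant difference from solvent-only control wells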
KCC2 bumet counter – thallium flux despite bumetanide block in KCC2 cells, secondary assay 3; shares compounds with KCC2 mod; HEK293-KCC2 + bumetanide/ouabain, thallium flux FluoZin2; hits give high values; normalized thallium flux at 10 µM; 49% of 3,700 active;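 active = thallium entry rate above the same plate's blocked-transporter control wells by more than 3 SD; inconclusive = the two repeat wells disagree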;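 also: raw slope of fluorescence over initial fluorescence between 10 and 20 s after thallium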
KCC2 sec2 – confirmation of human KCC2 transport modulators; shares compounds with KCC2 mod; HEK293-KCC2, thallium flux FluoZin2 fluorescence; actives lie on both sides; F/F0 rise rate, 10–20 s post-thallium; normalized thallium flux at 10 µM; 23% of 3,700 active; AID 1715;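 active = thallium flux slope more than 3 SD above or below the plate's solvent-only control mean, mostly below; inconclusive = the two repeat wells disagreed; inactive = no significant shift from solvent-only controls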;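 also: raw slope with 0.1% DMSO as baseline and bumetanide as block control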
HEK293 Tl flux – parental HEK flux effect, counter-screen | shares compounds with KCC2 mod | HEK293 parental cells, thallium flux FluoZin2, ouabain; baseline-ratio fluorescence slope, 10–20 s after thallium | 46% of 3,700 active | thallium flux rate (normalised fluorescence) at 10 µM;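 active = thallium flux rate significantly above the same plate's solvent-only control wells, beyond their mean plus 3 SD; inconclusive = the two replicate wells gave conflicting results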
KCC2 ouabain – confirmation of human KCC2 modulators with ouabain; shares compounds with KCC2 mod; HEK293-KCC2, thallium flux FluoZin2 fluorescence; bidirectional: low = inhibitor, high = activator; raw Tl+ flux slope (below DMSO = inhibition, above = activation) at 10 µM; 48% of 3,700 active;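 active = thallium flux slope beyond 3 SD from same-plate DMSO control mean in most replicates, usually higher, sometimes lower; inconclusive = repeat tests gave conflicting results; inactive = no significant difference from controls in most replicates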;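 also: slope of initial-normalized fluorescence between seconds 10 and 20 after thallium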
HEK counter2 – parental HEK flux effect, counter-screen 2 | 33% of 3,700 active | shares compounds with KCC2 mod | HEK293 parental, thallium flux FluoZin-2 fluorescence slope | thallium flux slope at 10 µM | AID 1718;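 active = thallium flux slope above the same plate's solvent-control mean plus 3 SD in both duplicate wells; inconclusive = duplicate wells that disagreed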;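 also: run without ouabain in cells lacking the KCC2 cotransporter; slope of fluorescence scaled to its starting value between 10 and 20 s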
The depositor's hits bear a star; i = inactive; ? = inconclusive; · = not tested or not shown.

SMILES	V-ATPase pH	KCC2 mod	Dynein transport	p-CIP stab down	ABCB6 inh MLPCN	KCC2 secondary	KCC2 bumet counter	KCC2 sec2	HEK293 Tl flux	KCC2 ouabain	HEK counter2
O=C(NNC(=O)c1ccccc1F)c1cccc(-n2cccc2)c1	-1	·	·	·	101	·	·	·	·	·	·
O=C(N/N=C/c1ccncc1)c1ccc(COc2cccc3cccnc23)cc1	0	-2.7	-1	-5	91	·	·	·	·	·	·
O=C(NC(=S)Nc1ccccc1Cl)c1cncc(Br)c1	-3	·	·	-6	100	·	·	·	·	·	·
CCOC(=O)c1csc(Nc2nc3ccc(F)cc3s2)n1	1	27*	-0.52	-2	95	0.02*	0.079*	0.034	0.056*	0.057*	0.018*
COC(=O)c1sccc1NC(=S)NCc1ccc(Cl)cc1	-5	160*	-0.89	-3	92	0.07*	0.16*	0.058*	?	0.12*	0.058*
CC1(C(=O)O)CCCN1C(=O)c1cccc(F)c1 (stereo not drawn)	·	·	·	·	91	·	·	·	·	·	·
O=C(NC(=S)N1CCN(C/C=C/c2ccccc2)CC1)c1ccco1	-1	4.2*	-0.41	-16	91	0.0055	0.015*	0.033	0.014*	?	0.016*
CN1CCN(C(=O)c2ccc(CS(=O)(=O)c3c(Cl)cccc3Cl)o2)CC1	-3	-3.3*	0.75	-9	94	0.0059	0.0047	0.033	0.0077	0.018	0.012
Cc1cccc(-n2c(-c3csc(C)c3C)n[nH]c2=S)c1	3	3.9	-0.7	6	97	·	·	·	·	·	·
Cc1ccc(N(CCC#N)C(=O)COC(=O)C2CCN(S(=O)(=O)c3ccc(C)c(C)c3)CC2)cc1	6	·	·	·	98	·	·	·	·	·	·
CCOc1ccccc1NC(=O)COC(=O)c1nc2nccc(C)n2n1	4	·	·	·	110	·	·	·	·	·	·
COc1ccccc1NC(=S)N(CCCN1CCOCC1)Cc1cn(C)c2ccccc12	-3	-1.5	-0.52	-2	98	·	·	·	·	·	·
CCc1cc2ccc(C)c(C)c2nc1SCC(=O)NNC(=O)c1ccco1	1	·	·	-9	96	·	·	·	·	·	·
COc1ccc(C(=O)Nc2cccc3cccnc23)cc1OC	-3	-6.3*	-0.71	4	82	0.0084	0.0053	0.032	0.0067	0.02	0.01
CC(C)N1CC=C2C(C#N)=C(N)C(C#N)(C#N)C(c3ccccc3)C2C1 (stereo not drawn)	0	-0.12	-3	-6	113	·	·	·	·	·	·
O=C(CN1CCN(c2ccc(F)cc2)CC1)N(C1CCCC1)C1CCS(=O)(=O)C1 (stereo not drawn)	4	·	·	·	106	·	·	·	·	·	·
CSc1ccccc1NC(=S)Nc1ccccc1C(F)(F)F	-1	4.7*	-0.75	-12	99	0.0075	0.011*	0.033	0.013*	?	0.012
O=S(=O)(O)c1ccc(N=Nc2ccccc2)cc1	-1	-0.05	-0.43	10	98	·	·	·	·	·	·
O=C(NCc1cccnc1)C1c2ccccc2C(=O)N1C1CCCCCCC1 (stereo not drawn)	-1	·	-0.98	1	92	·	·	·	·	·	·
O=C(OCc1ccc(Cl)c(Cl)c1)c1ccc[nH]1	4	·	·	-12	97	·	·	·	·	·	·
COc1ccc(/C=C/C(=O)c2cc(F)ccc2OC(=O)c2ccccc2)cc1OC	0	0.15	-2	·	81	·	·	·	·	·	·
CS/C(=C\[N+](=O)[O-])Nc1ccc(OC(F)(F)F)cc1	1	-4.2*	-0.065	-6	98	0.0076	?	0.025*	?	0.014*	0.012
O=C(CSc1nc2ccccc2c(=O)n1-c1ccc(SC(F)F)cc1)Nc1ccc(N2CCOCC2)cc1	3	4.5*	-0.38	11	104	0.0096	0.014*	0.03	0.01*	0.024	0.011*
O=c1c2ccc(Cl)cc2[nH]c(=S)n1CCCN1CCOCC1	0	6.5*	0.66	4	97	?	0.036*	0.033	0.015*	0.034*	0.011*
OCCNC(=S)NCCc1ccccc1	0	-1	-0.45	0	97	·	·	·	·	·	·
SMILES	V-ATPase pH	KCC2 mod	Dynein transport	p-CIP stab down	ABCB6 inh MLPCN	KCC2 secondary	KCC2 bumet counter	KCC2 sec2	HEK293 Tl flux	KCC2 ouabain	HEK counter2
Cc1nc(N2CCN(Cc3ccccc3)CC2)c(C#N)c2c1COC(C)(C)C2	-2	-3.4*	-0.95	7	100	0.0056	0.003	0.021*	?	0.011*	0.0093
O=C(Cc1ccc(F)cc1)Oc1ccc(C(=S)N2CCCC2)cc1	0	-4.1*	-0.87	-12	93	?	?	0.022*	?	0.013*	0.012
O=C(Nc1nnc(-c2ccc(Cl)s2)o1)C1CCCCC1	-3	5.2*	0.58	·	98	0.013*	0.028*	0.034	0.019*	0.032*	0.012*
COc1cccc(-c2cc(C(=O)N3CCc4ccccc4C3)no2)c1	1	3.4*	-0.58	1	93	0.0086	0.0058	0.029	0.007	0.02	0.0094
CC(=O)OCC(=O)Nc1ccccc1OC(F)F	4	-0.068	-1	-5	96	·	·	·	·	·	·
C=CCN(CC=C)C(=S)NC(=O)/C=C/c1ccccc1	1	8.9*	0.008	-4	101	0.0055	0.023*	0.036	0.02*	0.029*	0.02*
CCOc1ccc(N(Cc2ccccc2F)C2=NC3CS(=O)(=O)CC3S2)cc1 (stereo not drawn)	-1	-0.46	1.6	-13	100	·	·	·	·	·	·
O=C(/C=C/c1ccccc1)CC(=O)c1ccccc1O	4	6.8*	-2.4	-4	104	0.0054	0.011*	0.031	0.013*	?	0.015*
COc1ccccc1Nc1nnc(SCc2cc(=O)n3ccsc3n2)s1	2	-0.85	0.77	-2	98	·	·	·	·	·	·
Cc1cccc(-c2nnc(NC(=O)c3ccc(Cl)cc3)o2)c1	11	91*	0.59	-6	99	0.07*	0.16*	0.077*	?	0.12*	0.072*
CCCCCC(=O)NNC(=S)NC(=O)c1ccc([N+](=O)[O-])cc1	1	13*	-0.84	10	93	0.0074	0.027*	0.035	0.02*	0.033*	0.02*
